From PubChem BioAssay
Most compounds without a hit are left out; they make up all but 1.2% or so of the library.
CRFBP-R2 block – antagonists of CRF-BP/CRF-R2 complex, primary screen, cell-based, HEK293, calcium dye fluorescence, uHTS; inhibition, % at 11.8 µM; 350,000 compounds, 0.59% hits; CRF-induced calcium fluorescence;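 active means inhibition of the ligand-induced calcium signal above about 50% at the single tested concentration, limit read from the data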
zfTRPN1 agonist – zebrafish TRPN1 channel agonists, primary screen, cell-based, HEK293, calcium fluorescence; transient receptor potential cation channel N1 (TRPN1/NompC), Danio rerio; HEK293 zebrafish TRPN1-YFP, Fluo-8 calcium fluorescence; 100% = response to 87 µM carbachol; activation, % at 3 µM; 220,000 compounds, 0.18% hits; AID 1424, 2008;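 active means activation above its plate's cutoff, the mean activation of test wells on that plate plus 3 SD, cut at about 19% in these data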;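 further: 0% = DMSO alone and 100% = 87 µM carbachol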
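Assay system: Zebrafish TRPN1-YFP in HEK293 cells | Incubation: Dye loading 1 h at 37 °C, then 30 min room temperature | Measured by: Kinetic Fluo-8 fluorescence, ex 470-495, em 515-575 nm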
CRFBP-R2 agonist – agonists of CRF-BP/CRF-R2 complex, primary screen, cell-based, HEK293, calcium dye fluorescence, uHTS; CRF-binding protein / CRF receptor 2 complex (human); calcium dye fluorescence (FLIPR); percent of saturating CRF peptide response; activation, % at 13.2 µM; 350,000 compounds, 0.46% hits; AID 588473, 2011;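 active means activation of at least 50%, plus an integration ratio under a set limit after plate pattern correction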;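 further: plate controls were neutral control wells without compound for no effect and CRF at EC100 for full effect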
TRPML3 ag – human TRPML3 channel agonists, primary screen, cell-based, HEK293 TRPML3-YFP, Fluo-8 calcium fluorescence, 3 µM | activation, % at 3 µM | AID 1448, 2008 | Mucolipin-3 (Homo sapiens), Q8TDD5 | 220,000 compounds, 0.29% hits | 100% = the carbachol control signal;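 active means activation above its plate's cutoff, the mean activation of the plate's test wells plus 3 SD, cut at about 12% in these data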;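 further: 0% = DMSO only wells and 100% = carbachol wells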
Target sequence (Q8TDD5 whole entry, looked up): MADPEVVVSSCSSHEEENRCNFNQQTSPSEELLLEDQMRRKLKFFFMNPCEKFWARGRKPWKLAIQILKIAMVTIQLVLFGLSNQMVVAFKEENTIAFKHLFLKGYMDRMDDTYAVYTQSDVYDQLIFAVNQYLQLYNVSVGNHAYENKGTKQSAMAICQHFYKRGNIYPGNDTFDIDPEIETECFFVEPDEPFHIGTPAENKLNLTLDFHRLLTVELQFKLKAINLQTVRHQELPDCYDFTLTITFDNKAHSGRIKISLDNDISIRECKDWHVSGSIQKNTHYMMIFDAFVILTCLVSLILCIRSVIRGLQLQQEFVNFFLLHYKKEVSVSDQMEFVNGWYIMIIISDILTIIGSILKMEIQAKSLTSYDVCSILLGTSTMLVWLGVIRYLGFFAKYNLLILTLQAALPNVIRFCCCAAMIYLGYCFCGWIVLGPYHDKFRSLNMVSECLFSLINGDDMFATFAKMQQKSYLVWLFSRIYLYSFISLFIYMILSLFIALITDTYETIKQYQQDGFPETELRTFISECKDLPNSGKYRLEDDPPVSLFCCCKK
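Test system: HEK293 cells stably carrying human TRPML3-YFP; Doses: single dose, 3 µM final nominal compound, 0.3% DMSO final; Schedule: dye loading 1 h 37 °C then 30 min ambient, 125 s read; Technique: Fluo-8 calcium fluorescence; Benchmarks: high control carbachol 87 µM, low control DMSO.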
Numbers without * were called inactive; . = not tested or not shown.

SMILES	CRFBP-R2 block	zfTRPN1 agonist	CRFBP-R2 agonist	TRPML3 ag
Cc1cccc(N2C(=O)C(O)=C(C(=O)c3cccs3)C2c2ccc(C(C)C)cc2)n1 (stereo not given)	-0.9	-0.5	62.4*	1.0
N#C/C(=C/c1ccc(-c2ccc(S(N)(=O)=O)cc2)o1)C(=O)Nc1ccccc1	-57.9	3.5	8.2	0.2
COC(=O)c1cc(S(=O)(=O)N2CCN(c3ccc(F)cc3)CC2)cn1C	-8.7	.	0.6	.
Cc1ccccc1Cn1ccc(NC(=O)c2nn3cccnc3c2Cl)n1	12.5	2.5	-2.7	1.6
CCOc1ccccc1/C=N/NC(=O)CSc1n[nH]c(=O)[nH]c1=O	-1.0	-0.5	-1.5	0.1
O=C(Nc1cc(S(=O)(=O)N2CCCCC2)ccc1O)c1ccccc1NS(=O)(=O)c1ccc(F)c(F)c1	81.4*	-0.3	111.2*	-0.7
O=C1CSC(c2ccc(Cl)cc2)N1c1cccnc1 (stereo not given)	6.1	-1.0	-2.2	1.0
Cc1[nH]n(-c2ccc([N+](=O)[O-])cc2)c(=O)c1C=NCC1CCCO1 (stereo not given)	45.9	1.9	-0.4	1.0
CC(C)OC(=O)c1ccccc1C(=O)c1ccc(N)c([N+](=O)[O-])c1	56.4*	-1.1	1.7	0.1
COc1ccc(NC(=O)c2nc(C)c(C3(C)CC(c4ccccc4)=NO3)s2)cc1 (stereo not given)	-3.2	.	3.3	.
CCNC(=S)N/N=C1\C(=O)c2cccc3cccc1c23	11.7	-0.1	-0.8	0.9
CCOC(=O)/C(=C/C=C1\Sc2cc(OCC)c(OCC)cc2N1CC)C(C)=O	-320.4	46.4*	279.5*	30.3*
COc1ccc(CNC(=O)c2cc3c(C)nc4ccccc4c3o2)c(OC)c1	57.6*	3.8	-5.5	1.8
COC(=O)c1cccc(NC(=O)Nc2ccc(Cl)c(Cl)c2)c1	4.2	19.5*	28.2	6.6
CCN(CC)c1ccc(/C=C(/C#N)C(=O)NCc2ccccc2)o1	-156.5	9.1	141.4*	13.7*
COc1ccc(NC(=S)NCc2cccnc2)cc1	92.4*	-0.1	1.0	0.8
CC(=O)c1ccc2c(c1)c(C#N)c1ccccc1[n+]2[O-]	-60.8	.	101.4*	.
COC(=O)C1C(=O)NC(SC)=C(C#N)C1c1ccccc1 (stereo not given)	-7.9	0.8	-0.3	0.2
O=C(CC1C(=O)NCCN1C(=O)Nc1ccc(Cl)cc1)Nc1ccc(F)cc1 (stereo not given)	-15.7	2.3	5.8	0.9
CC1(C)CC2CC(C)(CN2/C=C2/CCCCC2=O)C1 (stereo not given)	114.6*	2.4	-1.1	1.1
CS(=O)(=O)N(Cc1ccc(Cl)cc1)c1ccc(C(=O)NCCSc2ccccn2)cc1	2.2	2.3	53.9*	1.0
O=[N+]([O-])c1ccc(N/N=C/c2c[nH]c3ccccc23)c(S(=O)(=O)Nc2ccc(Cl)cc2)c1	-189.6	-0.7	93.8*	0.2
Cc1ccc(S(=O)(=O)Nc2ccc(NC(=O)c3c(F)c(F)c(F)c(F)c3F)cc2)cc1	-79.5	26.5*	57.7*	5.1
NCC[C@H](O)C(=O)N[C@@H]1C[C@H](N)[C@@H](O[C@H]2O[C@H](CN)[C@@H](O)[C@H](O)[C@H]2O)[C@H](O)[C@H]1O[C@H]1O[C@H](CO)[C@@H](O)[C@H](N)[C@H]1O	64.3*	-0.1	-1.2	1.2
O=[N+]([O-])c1cccc(-c2nnc3ccc4ccccc4n23)c1	10.6	-0.5	-1.4	0.9
SMILES	CRFBP-R2 block	zfTRPN1 agonist	CRFBP-R2 agonist	TRPML3 ag
COc1ccc(/C=C2\CCCc3c2nc2ccccc2c3C(=O)O)cc1OC	.	40.2*	.	19.3*
CC[C@@H](C)[C@@H]1CN([C@@H](CN2CCC[C@H]2CN2C(N)=NC[C@H]2CC(C)C)C(C)C)C(=N)N1CCc1ccc(Cl)c(Cl)c1	62.8*	.	2.0	.
CCN(CC)CCOC(=O)CCc1cccc2ccccc12	-13.7	0.8	3.3	0.5
Cc1ccc(-n2nnnc2SCc2nnc(-c3ccccc3Br)o2)cc1	135.9*	0.4	1.2	-0.5
CCOc1ccc(S(=O)(=O)NCCC(=O)N(C)CC(=O)Nc2ccc(OC)cc2)cc1	-9.5	.	-1.0	.
COc1ccccc1-n1ccnc1SCC(=O)NCc1ccco1	18.2	0.4	-5.8	0.1
C#CCOCCOCCOCCNc1nc(N2CCN(C(=O)CCCCCCCCCCNC(=O)[C@@H](CCC(=O)O)n3cc(CCCCCN)nn3)CC2)nc(N2CCN(C(=O)CCCCCCCCCCNC(=O)[C@H](CO)n3cc(CCCSC)nn3)CC2)n1	-12.0	.	4.7	.
COc1ccc(NS(=O)(=O)c2ccc(C(=O)N3CCC(C)CC3)cc2)cc1	-8.8	.	65.1*	.
O=C(OCc1cn(Cc2ccccc2)nn1)c1ccccc1	3.8	.	-3.2	.
COc1cccc(CN2CCN(Cc3cc4ccccc4[nH]3)CC2CCO)c1 (stereo not given)	-27.0	28.2*	57.2*	11.3
CC(C)c1ccc(S(=O)(=O)NCCCN2CCOCC2)cc1	25.3	.	0.9	.
O=C1NC(=Nc2ccccc2Cl)S/C1=C\c1cccc([N+](=O)[O-])c1	14.0	.	-1.4	.
CC(=O)C1=C(O)C(=O)N(Cc2ccccc2)C1c1ccc(F)cc1 (stereo not given)	55.5*	.	-0.4	.
Cc1ccc(S(=O)(=O)N2CCC(=O)N(CCOCc3ccc(C(F)(F)F)cc3)CC2)cc1	-8.6	8.7	0.1	1.9
Cc1ccc(-n2[nH]c(C)c(/C=N/Nc3ccc([N+](=O)[O-])cc3[N+](=O)[O-])c2=O)cc1	112.4*	-1.0	28.5	0.1
O=[N+]([O-])c1ccc(N2CCOCC2)cc1NCc1ccccc1	63.8*	-1.8	-1.4	0.0
O=C(COc1ccc(Br)cc1)N/N=C1\SCC(=O)N1c1ccc(F)cc1	0.7	2.5	-1.5	1.1
Cc1nnc(SCC(=O)N(C)c2c(N)n(Cc3ccccc3)c(=O)[nH]c2=O)n1Cc1ccccc1	81.2*	-0.3	1.6	0.6
CC1(c2ccc([N+](=O)[O-])cc2)NC(=O)N(CC(=O)c2ccc3c(c2)OCO3)C1=O (stereo not given)	-16.3	.	60.3*	.
Cc1[nH]nc2c1C(c1ccco1)C(C#N)=C(N)O2 (stereo not given)	-14.7	-0.9	2.5	0.7
N#C/C(=C/c1ccc(-c2ccc(S(N)(=O)=O)cc2)o1)c1nc2ccccc2s1	-233.9	12.9	203.3*	13.7*
CN(N=Nc1cccc([N+](=O)[O-])c1)c1ccccc1	-1.6	.	0.3	.
O=C(NC1CCCCCC1)C1CCN(S(=O)(=O)c2ccc(F)cc2)CC1	-8.1	-0.9	8.9	0.4
N#Cc1cccc(NCC(=O)Nc2ccc3c(c2)OCCO3)c1	80.4*	-0.3	-2.7	1.3
CCOc1ccc(NC(=O)Nc2cc(C)ccc2F)cc1	66.4*	-1.1	-2.4	0.4
O=C(CC1C(=O)NCCN1C(=O)Nc1ccccc1)Nc1ccc2c(c1)OCO2 (stereo not given)	73.6*	-0.1	9.4	1.0
